Consider two molecules from ChEMBL document CHEMBL1139340, “Synthesis, radiosynthesis, and biological evaluation of carbon-11 and fluorine-18 labeled reboxetine analogues: potential positron emission tomography radioligands for in vivo imaging of the norepinephrine transporter” (J Med Chem, 2009).

The nature of data set [1]: Ratio of drug uptake in thalamus to caudate of anesthetized rhesus monkey at 15 to 20 mCi after 85 mins postinjection by microPET. Particulars: in vivo. The data set is classed as ADME, organism-based, Macaca mulatta. The procedure, abridged:
(§1)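 Anesthetized adult male rhesus monkeys scanned on a microPET P4 after 15–20 mCi of the 11C radioligand; emission collected continuously for 125 min, binned, time-activity curves from manually drawn anatomical ROIs; regional uptake divided by caudate uptake (caudate as NET-poor reference) at 85 min postinjection, at baseline.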

The nature of data set [2]: Ratio of drug uptake in pons to caudate of anesthetized rhesus monkey at 15 to 20 mCi after 85 mins postinjection by microPET. The settings on record: in vivo. Format: ADME, organism-based, Macaca mulatta. The procedure, abridged:
as §1

A short description of data set [3]: Ratio of drug uptake in cerebellum to caudate of awaken rhesus monkey at 15 to 20 mCi after by PET method. Format: ADME, tissue-based, Macaca mulatta. The settings on record: in vivo. The procedure, abridged: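 Awake rhesus monkeys imaged on a high-resolution research tomograph for 120 min after injection of the ¹¹C tracer. Images coregistered with composite MRI to define regions of interest. Highest cerebellum-to-caudate uptake ratio read from the time-activity curves.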

A short description of data set [4]: Ratio of drug uptake in thalamus to caudate of awaken rhesus monkey at 15 to 20 mCi after by PET method. The data set is classed as ADME, Macaca mulatta. The settings on record: in vivo. The procedure, abridged:
(§2)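 Awake rhesus monkeys imaged on a high-resolution research tomograph (HRRT) for 120 min after radioligand injection; images coregistered with composite MRI to define regions; time-activity curves generated and highest ratio of regional uptake to caudate uptake taken.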

Data set [5] can be described thus: Ratio of drug uptake in cerebellum to caudate of anesthetized rhesus monkey at 15 to 20 mCi after 85 mins postinjection by microPET. Format: ADME, organism-based, Macaca mulatta. The settings on record: in vivo. The procedure, abridged:
(§3)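 Anesthetized adult male rhesus monkeys given 15–20 mCi of the ¹¹C tracer, alone or after desipramine (0.125 or 0.25 mg/kg) 40 min beforehand. MicroPET emission collected continuously for 125 min and binned. ROIs drawn manually on anatomical landmarks to give time-activity curves. Region-to-caudate uptake ratio taken at 85 min postinjection.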

Data set [6] can be described thus: Ratio of drug uptake in midbrain to caudate of anesthetized rhesus monkey at 15 to 20 mCi pretreated with 0.125 mg/kg desipramine by microPET. Particulars: in vivo. Format: ADME, organism-based, Macaca mulatta. Details: dose 0.125 mg/kg. The procedure, abridged:
(§4)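 Anesthetized adult male rhesus monkeys imaged on a microPET P4 system after injection of 15–20 mCi of the 11C-labeled radioligand. Desipramine was given 40 min before radiotracer injection. Emission data were collected continuously for 125 min and binned. ROIs were drawn manually on anatomical landmarks in the reconstructed images. The ratio of region-of-interest to caudate uptake was taken from time-activity curves at 85 min postinjection.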

The nature of data set [7]: Ratio of drug uptake in pons to caudate of awaken rhesus monkey at 15 to 20 mCi after by PET method. Format: ADME, Macaca mulatta. Particulars: in vivo. The procedure, abridged: as §2
Data set [8] can be described thus: Ratio of drug uptake in midbrain to caudate of awaken rhesus monkey at 15 to 20 mCi after by PET method. Format: ADME, Macaca mulatta. The settings on record: in vivo. The procedure, abridged:
as §2

Data set [9] in a line: Ratio of drug uptake in cerebellum to caudate of anesthetized rhesus monkey at 15 to 20 mCi pretreated with 0.125 mg/kg desipramine by microPET. Format: ADME, organism-based, Macaca mulatta. Details: dose 0.125 mg/kg. The settings on record: in vivo. The procedure, abridged: as §4
Data set [10] is described as follows: Ratio of drug uptake in midbrain to caudate of anesthetized rhesus monkey at 15 to 20 mCi after 85 mins postinjection by microPET. Format: ADME, organism-based, Macaca mulatta. The settings on record: in vivo. The procedure, abridged: as §3
Data set [11] is described as follows: Ratio of drug uptake in thalamus to caudate of anesthetized rhesus monkey at 15 to 20 mCi pretreated with 0.125 mg/kg desipramine by microPET. Format: ADME, organism-based, Macaca mulatta. Details: dose 0.125 mg/kg. Particulars: in vivo. The procedure, abridged: as §4
A short description of data set [12]: Ratio of drug uptake in pons to caudate of anesthetized rhesus monkey at 15 to 20 mCi pretreated with 0.125 mg/kg desipramine by microPET. Format: ADME, organism-based, Macaca mulatta. Also noted: dose 0.125 mg/kg. Particulars: in vivo. The procedure, abridged: as §4
The target in data set [13] is Sodium-dependent dopamine transporter (Homo sapiens, UniProt Q01959). The data set can be described thus: Displacement of [125I]RTI-55 from human DAT receptor expressed in canine kidney cells. Format: cell-based. The procedure, abridged:
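Competition binding against [¹²⁵I]RTI-55 in canine kidney cells stably transfected with human DAT. Ki in nM, geometric mean ± SD of at least three separate experiments, each run in triplicate.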

A short description of data set [14]: Lipophilicity, log P at pH 7.4. The settings on record: buffer. The data set is classed as physicochemical. The procedure, abridged:
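Radiotracer (~5–10 μCi) in 2 mL 1-octanol plus 2 mL 0.02 M sodium phosphate buffer, pH 7.4. Vortexed 10 min at room temperature, centrifuged 5 min. 0.5 mL of each layer gamma-counted and decay corrected. log P = log(octanol counts/buffer counts), done three times and averaged.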

For data set [15], the species on record is Homo sapiens. Briefly: Selectivity for human NET over human DAT. The procedure, abridged: (§5)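 Competition binding in stably transfected cells expressing human transporters: NET vs [3H]nisoxetine and SERT vs [3H]citalopram in HEK-293 cells; DAT vs [125I]RTI-55 in canine kidney cells. Ki as geometric mean of at least three experiments in triplicate; selectivity as ratio of SERT or DAT Ki to NET Ki.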

Data set [16] concerns the target Sodium-dependent noradrenaline transporter (Homo sapiens, UniProt P23975). Briefly: Displacement of [3H]nisoxetine from human NET receptor expressed in HEK293 cells. Format: cell-based. (Displacement assays read how much labelled ligand stays bound in the presence of the test substance.)
Data set [17] is filed under the species Homo sapiens. Briefly: Selectivity for human NET over human SERT. The procedure, abridged:
as §5

The target of data set [18] is Sodium-dependent serotonin transporter (Homo sapiens, UniProt P31645). Briefly: Displacement of [3H]citalopram from human SERT receptor expressed in HEK293 cells. The data set is classed as cell-based. The procedure, abridged: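 Competition binding against [³H]citalopram in HEK-293 cells stably transfected with human SERT. Ki in nM, geometric mean ± SD of at least three separate experiments, each run in triplicate.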
Sodium-dependent serotonin transporter, sequence (P31645 whole entry): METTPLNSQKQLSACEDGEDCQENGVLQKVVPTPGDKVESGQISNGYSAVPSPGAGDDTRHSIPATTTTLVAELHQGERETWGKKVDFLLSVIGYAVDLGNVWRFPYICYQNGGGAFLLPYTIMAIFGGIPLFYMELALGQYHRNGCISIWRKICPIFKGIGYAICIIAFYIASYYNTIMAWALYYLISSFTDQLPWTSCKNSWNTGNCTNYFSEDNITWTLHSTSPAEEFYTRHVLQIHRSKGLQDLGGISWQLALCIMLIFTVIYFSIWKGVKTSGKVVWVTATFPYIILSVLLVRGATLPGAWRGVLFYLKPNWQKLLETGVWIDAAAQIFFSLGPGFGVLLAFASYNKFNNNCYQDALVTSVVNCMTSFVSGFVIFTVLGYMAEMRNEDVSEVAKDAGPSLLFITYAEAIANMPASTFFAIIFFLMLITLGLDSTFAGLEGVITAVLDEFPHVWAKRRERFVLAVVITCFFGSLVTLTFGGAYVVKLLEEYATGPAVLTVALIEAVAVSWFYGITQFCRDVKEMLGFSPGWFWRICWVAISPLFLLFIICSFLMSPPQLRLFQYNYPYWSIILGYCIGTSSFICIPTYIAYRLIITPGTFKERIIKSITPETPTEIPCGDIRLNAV

Sodium-dependent noradrenaline transporter, sequence (P23975 whole entry): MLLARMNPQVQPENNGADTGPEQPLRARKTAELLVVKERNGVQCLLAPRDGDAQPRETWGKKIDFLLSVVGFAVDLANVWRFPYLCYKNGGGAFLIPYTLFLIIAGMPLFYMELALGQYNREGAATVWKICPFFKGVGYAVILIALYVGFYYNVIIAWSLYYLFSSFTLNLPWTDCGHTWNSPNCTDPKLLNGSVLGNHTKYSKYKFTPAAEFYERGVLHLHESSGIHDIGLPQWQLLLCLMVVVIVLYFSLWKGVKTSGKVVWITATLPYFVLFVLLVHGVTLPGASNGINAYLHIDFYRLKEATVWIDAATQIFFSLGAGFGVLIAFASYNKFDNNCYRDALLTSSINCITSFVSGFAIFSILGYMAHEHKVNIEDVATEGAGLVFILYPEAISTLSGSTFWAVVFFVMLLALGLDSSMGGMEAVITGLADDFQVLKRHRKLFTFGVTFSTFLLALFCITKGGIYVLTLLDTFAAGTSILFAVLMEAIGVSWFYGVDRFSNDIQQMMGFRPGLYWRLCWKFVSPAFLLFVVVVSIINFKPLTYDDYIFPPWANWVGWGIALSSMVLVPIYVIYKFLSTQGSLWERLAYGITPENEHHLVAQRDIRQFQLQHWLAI
Sodium-dependent dopamine transporter, sequence (Q01959 whole entry): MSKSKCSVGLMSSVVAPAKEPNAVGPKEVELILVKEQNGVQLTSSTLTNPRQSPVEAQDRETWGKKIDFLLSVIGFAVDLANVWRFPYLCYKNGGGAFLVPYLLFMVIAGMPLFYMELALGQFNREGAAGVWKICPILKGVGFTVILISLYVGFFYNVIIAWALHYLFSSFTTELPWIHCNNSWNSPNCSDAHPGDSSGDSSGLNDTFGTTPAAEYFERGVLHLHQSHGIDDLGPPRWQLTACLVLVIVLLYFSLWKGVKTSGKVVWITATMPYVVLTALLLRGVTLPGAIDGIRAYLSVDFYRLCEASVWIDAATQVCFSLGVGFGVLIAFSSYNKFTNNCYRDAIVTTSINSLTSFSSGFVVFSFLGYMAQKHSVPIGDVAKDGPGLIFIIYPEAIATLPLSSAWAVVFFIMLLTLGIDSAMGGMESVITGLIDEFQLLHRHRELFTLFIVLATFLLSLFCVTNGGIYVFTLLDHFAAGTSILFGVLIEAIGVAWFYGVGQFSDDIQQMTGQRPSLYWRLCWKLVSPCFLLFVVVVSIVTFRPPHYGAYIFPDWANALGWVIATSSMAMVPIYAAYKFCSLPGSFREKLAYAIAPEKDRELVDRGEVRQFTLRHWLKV

Take `[11CH3]c1ccccc1S[C@@H](c1ccccc1)[C@@H]1CNCCO1`: the Ratio in data set [1] was determined as 1.34; in data set [2], 1.27; in data set [3] it was 0.95; in [4], 1.15; in data set [5], 1.05; in data set [6], 1.09. For the same molecule, the Ratio in [7] came out at 1; in data set [8], 1; in data set [9], 0.81; in [10] it was 1.33; in [11] it was 1.02; in data set [12] it was 0.98.
Usually Ki stands for a dissociation constant, usually derived from enzyme kinetics or from competition with a known ligand. As a reminder, the logD is the decadic logarithm of the distribution of all forms, ionised or not, between an organic phase and buffer at a given pH. Regarding `Cc1ccccc1S[C@@H](c1ccccc1)[C@@H]1CNCCO1`, the Ki turned out to be 0.275 µM in [13], 0.0003 µM in data set [16] and 0.0148 µM in data set [18]. The same molecule came in with a pH-dependent lipophilicity (logD) in data set [14] of 2.47. For the same molecule, the values for the Ratio Ki in the data set filed under Homo sapiens [15] and in the data set listed under Homo sapiens [17] were 917 and 49, respectively.
